Experiments:
[1] = Effect on serum lipids in 7th group of normal chow-fed male rats after a dose of 100 mg/kg/day was evaluated as ratio of total plasma cholesterol levels to high-density lipoprotein cholesterol levels; format: functional
Method in brief: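 Male Sprague–Dawley CD rats, 60–80 g, chow-fed, dosed by oral gavage daily for 4 days in 1.3% Tween 80/0.25% CMC. Fasted overnight, bled 24 h after the last dose. Serum total cholesterol by enzymatic reagent; HDL-C from cholesterol in FPLC fractions; TPC/HDL-C ratio calculated. Six per group, mean ± SEM.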

Cricetinae gen. sp. [2] = experiment: Percent change in high-density lipoprotein cholesterol following oral administration of compound in hypercholesterolemic hamsters at 100 mg/kg/day for 14 days; format: functional
Method in brief: (§1)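 Male Syrian Golden hamsters pre-fed chow plus 0.25% cholesterol for 2 weeks and kept on it. Dosed 100 mg/kg/day by oral gavage in 2% Tween 80/saline for 14 days. Serum total cholesterol and glycerol-blanked triglycerides read enzymatically; lipoproteins separated by FPLC with cholesterol measured in each fraction. % change versus vehicle controls; six per group, p < 0.05.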

Rattus norvegicus [3] = experiment: Effect of compound on aspartate aminotransferase (AST) levels in 6th group of normal chow-fed male rats after a dose of 50 mg/kg/day; format: functional, organism-based
Method in brief: (§2)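 Male Sprague–Dawley CD rats (60–80 g) on standard chow under a reversed 12 h light/dark cycle. Compound was suspended in 1.3% Tween 80/0.25% CMC and given as a single daily oral gavage dose for 4 days. Rats were fasted overnight and killed 24 h after the last dose. Serum ALT, AST, ALKP and LDH were read on a clinical analyzer. Weight gain was start versus end weight. Mean ± SEM, n = 6.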

Rattus norvegicus [4] = experiment: Effect of compound on thyroxine levels in 6th group of normal chow-fed male rats after a dose of 50 mg/kg/day; format: functional, organism-based
Method in brief: (§3)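 Male Sprague–Dawley CD rats, 60–80 g, on standard chow with reverse 12 h light/dark cycle. One oral gavage dose daily for 4 days, suspended in 1.3% Tween 80 and 0.25% CMC. Fasted overnight; sacrificed 24 h after the last dose. Serum TC on clinical analyzer, lipoproteins by FPLC with cholesterol per fraction, T4 on analyzer. Mean ± SEM, six rats per group.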

Rattus norvegicus [5] = experiment: Effect of compound on aspartate aminotransferase (AST) levels in 2nd group of normal chow-fed male rats after a dose of 2 mg/kg/day; format: functional, organism-based; method in brief: as §2
Rattus norvegicus [6] = experiment: Effect of compound on liver weight in 7th group of normal chow-fed male rats after a dose of 100 mg/kg/day; format: functional
Method in brief: (§4)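 Male Sprague–Dawley CD rats, 60–80 g, on chow with a reverse 12 h light/dark cycle. Given one oral gavage dose daily for 4 days, suspended in 1.3% Tween 80/0.25% CMC. Fasted overnight and sacrificed 24 h after the last dose for blood and liver. Serum liver enzymes read on a clinical analyzer. Six per group, mean ± SEM.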

Cricetinae gen. sp. [7] = experiment: Effect of compound on triglycerides level in 4th group of cholesterol-fed male hamsters at 100 mg/kg/day after 14 days of treatment; conditions: Mesocricetus auratus
Rattus norvegicus [8] = experiment: Effect of compound on relative liver weight in 2nd group of normal chow-fed male rats after a dose of 2 mg/kg/day; format: functional
Method in brief: (§5)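 Chow-fed male Sprague–Dawley CD rats, 60–80 g, dosed by oral gavage once daily for 4 days in 1.3% Tween 80/0.25% CMC. Fasted overnight and sacrificed 24 h after the last dose. Liver weight expressed as % of body weight at termination. Six per group, mean ± SEM.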

Cricetinae gen. sp. [9] = experiment: Effect of compound on liver weight in 1st group of cholesterol-fed male hamsters at 3 mg/kg/day after 14 days of treatment; format: functional
Method in brief: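 Male Syrian Golden hamsters, 90–100 g, fed chow plus 0.25% cholesterol for 2 weeks before and throughout dosing. Compound suspended in 2% Tween 80 in saline, given by oral gavage for 14 days; vehicle controls. Fasted 4 h, last dose 2 h before sacrifice, then weighed and blood and liver collected. Liver enzymes read on a clinical analyzer. Six per group, mean ± SEM.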

Rattus norvegicus [10] = experiment: Effect of compound on lactic dehydrogenase (LDH) levels in 4th group of normal chow-fed male rats after a dose of 10 mg/kg/day; format: functional, organism-based; method in brief: as §4
Cricetinae gen. sp. [11] = experiment: Effect of compound on low-density lipoprotein cholesterol levels in 2nd group of cholesterol-fed male hamsters at 10 mg/kg/day after 14 days of treatment; conditions: Mesocricetus auratus
Rattus norvegicus [12] = experiment: Effect of compound on thyroxine levels in 3rd group of normal chow-fed male rats after a dose of 5 mg/kg/day; format: functional, organism-based; method in brief: as §3
Cricetinae gen. sp. [13] = experiment: Effect of compound on very low-density lipoprotein cholesterol levels in 1st group of cholesterol-fed male hamsters at 3 mg/kg/day after 14 days of treatment; conditions: Mesocricetus auratus
Rattus norvegicus [14] = experiment: Effect of compound on very low-density lipoprotein cholesterol levels in 6th group of normal chow-fed male rats after a dose of 50 mg/kg/day; format: functional, organism-based
Method in brief: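 Male Sprague–Dawley CD rats (60–80 g) on Purina 5001 chow with a reverse 12 h light/dark cycle. Dosed once daily by oral gavage for 4 days, suspended in 1.3% Tween 80 / 0.25% CMC. Fasted overnight and bled 24 h after the last dose. Serum TC and glycerol-blanked TG measured enzymatically; VLDL-C by FPLC fractionation with cholesterol assay. n=6, mean ± SEM.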

Rattus norvegicus [15] = experiment: Effect of compound on aspartate aminotransferase (AST) levels in 1st group of normal chow-fed male rats after a dose of 1 mg/kg/day; format: functional, organism-based; method in brief: as §2
Rattus norvegicus [16] = experiment: Effect of compound on serum high-density lipoprotein cholesterol concentration in chow-fed male rats at a dose of 0 mg/kg/day; format: functional, organism-based
Method in brief: (§6)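 Separate dose-response study in male Sprague–Dawley CD rats, 60–80 g, on chow. Oral gavage once daily for 4 days in 1.3% Tween 80 / 0.25% CMC; fasted overnight, bled 24 h after last dose. Apo-A1 by ELISA with rabbit anti-rat primary, alkaline phosphatase-conjugated anti-rabbit IgG and p-nitrophenyl phosphate substrate. HDL-C by FPLC fractionation. Mean ± SEM, six per group.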

Rattus norvegicus [17] = experiment: Effect of compound on gain in body weight in 3rd group of normal chow-fed male rats after a dose of 5 mg/kg/day; format: functional; method in brief: as §2
Rattus norvegicus [18] = experiment: Effect of compound on serum high-density lipoprotein cholesterol concentration in chow-fed male rats at a dose of 10 mg/kg/day; format: functional, organism-based; method in brief: as §6
Rattus norvegicus [19] = experiment: Effect of compound on relative liver weight in 6th group of normal chow-fed male rats after a dose of 50 mg/kg/day; format: functional; method in brief: as §5
Rattus norvegicus [20] = experiment: Effect of compound on alkaline phosphatase (ALKP) levels in 2nd group of normal chow-fed male rats after a dose of 2 mg/kg/day; format: functional, organism-based; method in brief: as §2
Rattus norvegicus [21] = experiment: Effect of compound on alanine aminotransferase (ALT) levels in 1st group of normal chow-fed male rats after a dose of 1 mg/kg/day; format: functional, organism-based; method in brief: as §2
Rattus norvegicus [22] = experiment: Effect of compound on serum apolipoprotein A1 concentration in chow-fed male rats at a dose of 5 mg/kg/day; format: functional, organism-based; method in brief: as §6
Cricetinae gen. sp. [23] = experiment: Percent change in total plasma cholesterol following oral administration of compound in hypercholesterolemic hamsters at 100 mg/kg/day for 14 days; format: functional; method in brief: as §1

Question: For `CCN1CC(=O)N(c2cc(Cl)ccc2C)C1=S`, which Ratio [1] is on record?
Answer: 1.56

Question: And the Change (Cricetinae gen. sp. [2])?
Answer: 43%

Question: What about the Level (Rattus norvegicus [3]) of the same compound?
Answer: 232 U l-1

Question: What about the Serum level (Rattus norvegicus [4]) of the same compound?
Answer: 3.47 µg/dL

Question: What about the Level (Rattus norvegicus [5]) of the same compound?
Answer: 195 U l-1

Question: And the Liver weight (Rattus norvegicus [6])?
Answer: 7.8 g

Question: And the Serum level (Cricetinae gen. sp. [7])?
Answer: 342 mg/dL

Question: What about the Relative liver weight (Rattus norvegicus [8]) of the same compound?
Answer: 3.9%

Question: And the Liver weight (Cricetinae gen. sp. [9])?
Answer: 9.58 g

Question: What about the Level (Rattus norvegicus [10]) of the same compound?
Answer: 553 U l-1

Question: What about the Serum level (Cricetinae gen. sp. [11]) of the same compound?
Answer: 136 mg/dL

Question: And the Serum level (Rattus norvegicus [12])?
Answer: 4.23 µg/dL

Question: What about the Serum level (Cricetinae gen. sp. [13]) of the same compound?
Answer: 115 mg/dL

Question: And the Serum level (Rattus norvegicus [14])?
Answer: 6.5 mg/dL

Question: What about the Level (Rattus norvegicus [15]) of the same compound?
Answer: 216 U l-1

Question: And the Serum level (Rattus norvegicus [16])?
Answer: 51.9 mg/dL

Question: And the Body weight (Rattus norvegicus [17])?
Answer: 30.7 g

Question: What about the Serum level (Rattus norvegicus [18]) of the same compound?
Answer: 73.1 mg/dL

Question: What about the Relative liver weight (Rattus norvegicus [19]) of the same compound?
Answer: 4%

Question: What about the Level (Rattus norvegicus [20]) of the same compound?
Answer: 373 U l-1

Question: What about the Level (Rattus norvegicus [21]) of the same compound?
Answer: 61 U l-1

Question: What about the Serum level (Rattus norvegicus [22]) of the same compound?
Answer: 72.9 mg/dL

Question: And the Change (Cricetinae gen. sp. [23])?
Answer: -3.3%

Reference: ChEMBL document CHEMBL1148398, “Design, synthesis, and biological evaluation of thio-containing compounds with serum HDL-cholesterol-elevating properties” (2004)
